Ecoli rRNA inh: inhibits bacterial ribosomal RNA function over humanized ribosomes; GFP signal change (wild-type ribosome), % (concentration not given with the values); AID 720706; actives 1.6% (n = 350,000); E. coli WT GFP vs humanized-ribosome RFP mutants, fluorescence, 24 h; stronger effect = lower value; DMSO median 0, no signal -100;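 active = significant combined selectivity score with lowered wild-type GFP, culture density cut under 30%, mutant RFP and density less affected; inactive = any of these conditions unmet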
FGF22 binding: binders of recombinant human FGF22 by thermal shift; AID 651658; activity (Tm shift, normalised), % at 9.99 µM; Q9HCT0; actives 1.5% (n = 340,000); SYPRO orange fluorescence; percent of sucrose octasulfate shift, DMSO zero;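 active = mean Tm shift, scaled 0 neutral to 100 positive control, at about 1.3% or above, every replicate too, limit read from the data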
Target sequence (Q9HCT0 whole entry, looked up): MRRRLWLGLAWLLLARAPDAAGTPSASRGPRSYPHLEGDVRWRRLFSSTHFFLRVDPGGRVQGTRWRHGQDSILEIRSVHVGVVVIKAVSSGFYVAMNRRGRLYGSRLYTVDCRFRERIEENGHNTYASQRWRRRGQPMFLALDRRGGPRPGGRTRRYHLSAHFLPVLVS
Cneo AK release: Cryptococcus neoformans lysis via adenylate kinase release | lysis activity, % at 15 µM | actives 0.2% (n = 360,000) | C. neoformans lysis, adenylate kinase release luminescence, 4 h; normalised: neutral wells 0, clomiphene wells 100;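 active = mean lysis activity across replicates of at least 80%, whatever share of replicates individually reach that level; inactive = mean lysis activity below 80%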
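Test system: log-phase Cryptococcus neoformans yeast cells. Input: 5 × 10^6 yeast cells/mL. Medium: fresh YPD growth medium. Doses: single dose. Incubation: static 4 h at 37 °C with compound, 1 h detection. Measured by: luminescent adenylate kinase detection reagent. Read-out: signal increase indicating cell lysis. Benchmarks: Clomiphene.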
PGC1a acetyl inh: lowers PGC1a acetylation signal in U2OS cells. actives 0.17% (n = 350,000). AlphaScreen anti-acetyl-lysine; with virally co-expressed GCN5 acetyltransferase. AID 651687. inhibition, % at 15.6 µM;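 active = every replicate shows inhibition of at least 40%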
Vif imaging: HIV Vif inhibition. actives 0.35% (n = 340,000). inhibition, % at 7.49 µM. HEK293T cells, Vif self-association by quenched fluorescence, imaging, 24 h; in the data active = inhibition above about 50%, passing the limit was not always enough
PglD DTNB: inhibitors of Campylobacter jejuni PglD acetyltransferase; actives 0.098% (n = 360,000); inhibition, % at 12.5 µM; purified PglD enzyme, DTNB colorimetric CoA detection; in the data active = inhibition above about 16%, passing the limit was not always enough
Each line names hits and unclear results; the compound was inactive in the other large screens. Compounds with a hit are over-represented: about 2.9% of the library has one in this group of screens.

CC(C)(C)Nc1nc(N2CCCC2)nc(N2CCCC2)n1	none (no result: Ecoli rRNA inh, FGF22 binding)
O=C(Nc1nc(-c2ccccn2)cs1)c1ccccc1-n1cnnn1	PGC1a acetyl inh 43.0
COCCCNc1ccn2nc(-c3cccc(Cl)c3)cc2n1	none
Cc1[nH]c2ccccc2c1C(=O)NS(=O)(=O)Nc1ccccc1	FGF22 binding 43.4 (no result: Cneo AK release, PglD DTNB)
CCOC(=O)c1cnc2ccccc2c1Nc1ccc(C(=O)O)cc1	FGF22 binding 44 (no result: Cneo AK release, PglD DTNB)
[O-][N+](=Cc1ccccc1)CC1(O)CCCCC1	FGF22 binding 43.3
CC(=O)C1CCC2C3CCC4CC(OC(=O)CCC(=O)O)CCC4(C)C3C(=O)CC12C (stereo not drawn)	FGF22 binding 43.8
O=C(Nc1ccccc1)N1CCN(c2nc(-c3ccccc3)ns2)CC1	Ecoli rRNA inh -30 (no result: Cneo AK release, PglD DTNB)
O=C(O)c1cccc(S(=O)(=O)NCCC(c2ccccc2)c2ccccc2)c1	Ecoli rRNA inh -27.1 (no result: Cneo AK release, PglD DTNB)
CC(=O)c1ccccc1OCCCN1CCCCC1	none (no result: Ecoli rRNA inh, FGF22 binding)
ClC1(Cl)CC1CSc1nnc(-c2ccncc2)o1 (stereo not drawn)	Ecoli rRNA inh -19.0
O=C(Nc1ccc(NC(=O)c2cccs2)c(Cl)c1)c1ccco1	Ecoli rRNA inh -27.1 (no result: Cneo AK release, PGC1a acetyl inh, PglD DTNB)
O=C1CN(C(=O)/C=C/c2ccco2)c2ccccc2N1	FGF22 binding 44 (no result: PGC1a acetyl inh)
COc1cc(Cl)c(C)cc1NC(=O)CCN1C(=O)NC(C)(C)C1=O	FGF22 binding 43.2
C[C@H](CO)N1C[C@H](C)[C@@H](CN(C)Cc2ccc(C(=O)Nc3ccccc3N)cc2)Oc2ccc(NC(=O)CCN3CCOCC3)cc2C1=O	none (no result: Cneo AK release, Vif imaging, PglD DTNB)
Cn1c(CSCc2ccc(F)cc2)n[nH]c1=S	none (no result: PGC1a acetyl inh)
CN(C)CCCOc1ccc(-c2cccc3nncn23)cn1	FGF22 binding 43 (no result: PGC1a acetyl inh)
CC(=O)N1CC2(C1)[C@@H](c1ccc(-c3ccccc3C)cc1)[C@H](CO)N2C(C)=O	none (no result: FGF22 binding, Cneo AK release, PGC1a acetyl inh, Vif imaging, PglD DTNB)
CC(=O)Nc1ccc2c(c1)C(=Nc1ccc(C)cc1)c1ccccc1-2	Ecoli rRNA inh -22
O=C(O)c1cccc(S(=O)(=O)NCCc2ccccc2)c1	none (no result: Cneo AK release, PglD DTNB)
C[C@H](CO)N1C[C@H](C)[C@H](CN(C)S(=O)(=O)c2ccc(F)cc2)Oc2ccc(NC(=O)Cn3cnnn3)cc2CC1=O	none (no result: Vif imaging)
C[C@@H]1CCCCO[C@@H](CN(C)C(=O)c2ccncc2)[C@@H](C)CN([C@H](C)CO)C(=O)c2cc(NS(=O)(=O)c3ccc(F)cc3)ccc2O1	none (no result: Vif imaging)
O=C(N[C@H]1CC[C@@H](CCNC(=O)C2CCC2)O[C@H]1CO)c1ccccn1	none (no result: Vif imaging)
C[C@H](CO)N1C[C@H](C)[C@H](CN(C)C)Oc2cc(-c3cccnc3)ccc2S1(=O)=O	none (no result: Vif imaging)
COc1ccccc1CCc1nnc(CCC(=O)N(C)Cc2cccc3cnccc23)o1	FGF22 binding 43.9
O=S(=O)(Cc1ccccc1Cl)N1CCN(Cc2ccc3c(c2)OCO3)CC1	none (no result: Ecoli rRNA inh, FGF22 binding)
CCS(=O)c1scc(-c2ccc(Cl)cc2)c1C#N (stereo not drawn)	Ecoli rRNA inh -32 (no result: Cneo AK release, PGC1a acetyl inh, PglD DTNB)
COC(=O)[C@@H]1[C@@H](CO)[C@@H]2Cn3c(ccc(-c4ccccc4)c3=O)[C@@H]2N1C(=O)CC1CC1	none (no result: PGC1a acetyl inh, Vif imaging)
CCC(=O)N1[C@H](CO)[C@@H]2c3ccccc3N(C(=O)c3ccc4c(c3)OCO4)C[C@@H]21	none (no result: Vif imaging)
CCN(CC(=O)NCc1ccc(F)cc1)CC(=O)Nc1ccccc1-c1ccccc1	Ecoli rRNA inh -33
CC(C)CSc1nc2ccccc2n1CC(=O)O	FGF22 binding 43
COc1ccccc1N1N=C(c2ccc([N+](=O)[O-])cc2)CC1c1ccccc1 (stereo not drawn)	FGF22 binding 2.7 (no result: PGC1a acetyl inh, Vif imaging)
N#Cc1cccc(-c2ccc([C@H]3[C@@H](CO)N4CCCCN(C(=O)Nc5cccc(F)c5)C[C@@H]34)cc2)c1	none (no result: Vif imaging)
COc1ccc(CCN2C(=O)CC(C(N)=O)SC2=Nc2ccccc2)cc1 (stereo not drawn)	Ecoli rRNA inh -27
CCOc1cc(C(=O)OC(C)C(=O)Nc2ncc(Cl)cc2Cl)ccc1OCC(=O)N1CCOCC1 (stereo not drawn)	FGF22 binding 44 (no result: Cneo AK release, PGC1a acetyl inh, PglD DTNB)
Cc1ccc(S(=O)(=O)NCc2ccccc2NS(=O)(=O)c2ccc(C)cc2)cc1	none (no result: Cneo AK release, PGC1a acetyl inh, Vif imaging, PglD DTNB)
COc1cccc2cc(C(C)N(CCCN3CCOCC3)C(=S)Nc3c(C)cccc3C)oc12 (stereo not drawn)	none
COCC(=O)N(C)C[C@H]1Oc2cc(C3=CCCCC3)ccc2S(=O)(=O)N([C@H](C)CO)C[C@@H]1C	none (no result: Vif imaging)
Cc1nn(C)c(C)c1/C=N/NC(=O)C(C)(C)Oc1ccc(Cl)cc1	none
COC(=O)CNC(c1ccccc1)c1cc(Br)ccc1NC(C)=O (stereo not drawn)	FGF22 binding 43.1 (no result: Cneo AK release, PglD DTNB)
Cc1ccc2oc(=O)c(/C=C(\O)c3cccs3)nc2c1	Vif imaging 88.6 (no result: Cneo AK release, PglD DTNB)
O=C(CSc1nccc(=O)[nH]1)NC1CCCc2ccccc21 (stereo not drawn)	none (no result: Cneo AK release, PglD DTNB)
CN(C)c1ccc(C=Cc2ccnc3c(O)cccc23)cc1	Vif imaging 51
CCCCOc1ccc(N=Nc2ccc(N)nc2N)cn1	Ecoli rRNA inh -25.4 (no result: PGC1a acetyl inh)
CCC(=O)N1C[C@H]2[C@@H](c3ccccc31)[C@H](CO)N2C(=O)Nc1ccccc1	none (no result: Vif imaging)
O=C(O)c1cc(=O)n(Cc2ccccc2)c(=O)[nH]1	none
COc1ccccc1-c1cccc2nccn12	Vif imaging 67 (no result: PGC1a acetyl inh)
COc1c2ccoc2nc2c(OC)cccc12	Ecoli rRNA inh -22
COCC#Cc1cnc2c(c1)C(=O)N([C@H](C)CO)C[C@@H](C)[C@@H](CN(C)C(=O)Nc1ccc(OC)cc1)O2	Cneo AK release 97.4 (no result: Vif imaging)
O=C(NCc1ccc(S(=O)(=O)Nc2ccccc2Cl)s1)c1ccccc1	Ecoli rRNA inh -32
Cc1ccc(NC(=S)Nc2ccc(F)cc2)c(C)c1	FGF22 binding 43.9 (no result: PGC1a acetyl inh)
COc1ccccc1CNC(=O)COC(=O)c1cccc(S(=O)(=O)N2CCCCC2)c1	none (no result: PGC1a acetyl inh)
